Columns and labels:
[1] = Inhibition of cytochrome P450 progesterone 16-alpha hydroxylase; type: ADME, Rattus norvegicus
[2] = Inhibition of lauric acid hydroxylase cytochrome P450 4A; set-up: species or system Rattus norvegicus
Method in brief: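 Microsomal protein (0.05 mg/mL) with [14C]lauric acid (10 nmol, 6 mCi/mmol), potassium phosphate pH 7.4, MgCl2, EDTA, glucose 6-phosphate, glucose-6-phosphate dehydrogenase (2 units) and NADPH, in 1 mL. Ran 10 min at 37 °C and was stopped with CH2Cl2. Products were resolved by reverse-phase HPLC on a MeCN gradient with radioflow detection.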

[3] = target: T1, Lanosterol 14-alpha demethylase (Rattus norvegicus, UniProt Q64654); assay: Inhibition of lanosterol 14 alpha-demethylase cytochrome P450 51A
T1 sequence (Q64654 whole entry): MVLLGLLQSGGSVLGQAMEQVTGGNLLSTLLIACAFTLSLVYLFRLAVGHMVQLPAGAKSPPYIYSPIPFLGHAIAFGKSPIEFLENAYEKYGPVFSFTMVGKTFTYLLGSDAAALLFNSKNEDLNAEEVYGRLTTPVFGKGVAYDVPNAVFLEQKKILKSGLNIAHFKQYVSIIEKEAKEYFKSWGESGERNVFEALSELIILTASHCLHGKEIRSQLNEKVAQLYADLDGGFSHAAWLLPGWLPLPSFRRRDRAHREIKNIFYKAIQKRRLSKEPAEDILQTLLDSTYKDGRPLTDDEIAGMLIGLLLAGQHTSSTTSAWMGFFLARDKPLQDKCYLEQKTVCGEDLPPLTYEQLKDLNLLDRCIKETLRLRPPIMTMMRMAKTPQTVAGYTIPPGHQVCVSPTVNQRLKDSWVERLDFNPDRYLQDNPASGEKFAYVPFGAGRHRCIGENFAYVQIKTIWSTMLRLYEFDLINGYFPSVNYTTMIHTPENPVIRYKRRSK
Method in brief: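 Liver microsomes from cholestyramine-treated male rats. Buffer was potassium phosphate pH 7.0 with DTT, EDTA, MgCl2, 0.005% Tween-20, 20% glycerol, 5 mM glucose 6-phosphate and G6P dehydrogenase. […] Reaction was started with NADPH, run 30 min at 37 °C and stopped with TCA. Tritiated water-soluble products were separated on Bond-Elut and counted by scintillation in duplicate.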

[4] = Inhibition of Steroid 17-alpha-hydroxylase/17,20 lyase cytochrome P450 17A1; set-up: species or system Sus scrofa
Cytochrome P450 2A2 = Cytochrome P450 2A2 (Rattus norvegicus, UniProt P15149); assay: Inhibition of cytochrome P450 progesterone 15-alpha hydroxylase; type: ADME
[5] = target: Cholesterol side-chain cleavage enzyme, mitochondrial (Bos taurus) (UniProt P00189); assay: Inhibition of cholesterol side chain cleavage cytochrome P450
Sequence of Cholesterol side-chain cleavage enzyme, mitochondrial (Bos taurus) (P00189 whole entry, looked up): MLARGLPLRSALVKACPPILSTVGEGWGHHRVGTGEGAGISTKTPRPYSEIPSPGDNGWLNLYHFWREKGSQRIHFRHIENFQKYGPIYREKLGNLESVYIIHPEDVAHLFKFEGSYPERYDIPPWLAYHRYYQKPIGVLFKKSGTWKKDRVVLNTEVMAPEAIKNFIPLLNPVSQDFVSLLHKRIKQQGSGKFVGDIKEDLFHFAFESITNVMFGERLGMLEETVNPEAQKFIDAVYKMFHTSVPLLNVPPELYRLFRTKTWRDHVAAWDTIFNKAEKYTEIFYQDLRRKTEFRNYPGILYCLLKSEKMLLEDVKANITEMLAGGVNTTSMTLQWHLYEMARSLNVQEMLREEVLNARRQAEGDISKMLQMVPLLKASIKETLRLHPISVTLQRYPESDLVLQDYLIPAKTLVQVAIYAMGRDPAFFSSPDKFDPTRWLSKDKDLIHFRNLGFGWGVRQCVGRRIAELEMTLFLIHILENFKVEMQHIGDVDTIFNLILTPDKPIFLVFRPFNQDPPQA

Sequence of Cytochrome P450 2A2 (P15149 whole entry): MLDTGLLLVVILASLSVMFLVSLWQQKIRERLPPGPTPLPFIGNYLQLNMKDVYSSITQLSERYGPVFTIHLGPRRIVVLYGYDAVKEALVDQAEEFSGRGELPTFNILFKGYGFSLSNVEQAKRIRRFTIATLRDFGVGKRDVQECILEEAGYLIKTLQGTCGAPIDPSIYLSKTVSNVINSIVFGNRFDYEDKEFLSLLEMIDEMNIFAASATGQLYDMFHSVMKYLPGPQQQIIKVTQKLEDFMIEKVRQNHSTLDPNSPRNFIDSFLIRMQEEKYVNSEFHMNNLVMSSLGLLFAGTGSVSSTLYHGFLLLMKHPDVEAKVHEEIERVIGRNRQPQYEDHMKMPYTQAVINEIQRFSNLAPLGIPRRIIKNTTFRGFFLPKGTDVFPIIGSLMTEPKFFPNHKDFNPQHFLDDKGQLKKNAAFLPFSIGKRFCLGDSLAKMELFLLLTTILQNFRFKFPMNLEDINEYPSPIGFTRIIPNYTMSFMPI

Compound | IC50 [1] | IC50 [2] | IC50 [3] | IC50 [4] | IC50 (Cytochrome P450 2A2) | IC50 [5]
CC(=O)N1CCN(c2ccc(OC[C@H]3CO[C@@](Cn4ccnc4)(c4ccc(Cl)cc4Cl)O3)cc2)CC1 | 37.9 µM | > 100 µM | 1.6 µM | 0.589 µM | 1.08 µM | 2.95 µM
CC(=O)N1CCN(c2ccc(OC[C@@H]3CO[C@](Cn4ccnc4)(c4ccc(Cl)cc4Cl)O3)cc2)CC1 | 32.3 µM | > 100 µM | 1.37 µM |  | 0.728 µM | 3.92 µM
CC(=O)N1CCN(c2ccc(OCC3COC(Cn4ccnc4)(c4ccc(Cl)cc4Cl)O3)cc2)CC1 (stereo in doubt; 2) [KETOCONAZOLE] | 83.9 µM |  | 0.047 µM | 0.05 µM | 0.543 µM | 1.24 µM
CC(=O)N1CCN(c2ccc(OCC3COC(Cn4ccnc4)(c4ccc(Cl)cc4Cl)O3)cc2)CC1 (stereo in doubt; 4) [KETOCONAZOLE] | 69.3 µM | > 100 µM | 0.119 µM | 2.38 µM | 0.369 µM | 5.4 µM

Reference: ChEMBL document CHEMBL1125500 (J Med Chem, 1992)
